The nature of series [1]: Hemolytic activity in rabbit RBC at 50 uM after 20 mins relative to control. The series is classed as ADME, cell-based, Oryctolagus cuniculus, Erythrocyte. To be noted: rabbit red blood cells (erythrocytes), read-out: Activity. The procedure, abridged: (§1)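 Rabbit erythrocytes suspended in 150 mM NaCl/10 mM Hepes-NaOH, pH 7.4, at 0.5% hematocrit (final) and incubated with compound at 37 °C. The table footnote gives 20 min; the methods section gives 30 min. Hemolysis was read as absorbance at 540 nm, with 50 µM lysolecithin defining 100% hemolysis.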

A short description of series [2]: Hemolytic activity in rabbit RBC at 2 uM after 20 mins relative to control. The series is classed as ADME, cell-based, Oryctolagus cuniculus, Erythrocyte. The following applies: rabbit red blood cells (erythrocytes), read-out: Activity. The procedure, abridged: as §1
In series [3] the test system is Enterococcus faecium. Nature of the series: Antibacterial activity against drug-resistant Enterococcus faecium MS29120 after 18 to 20 hrs by agar dilution method. The series is classed as functional. The procedure, abridged:
(§2)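 Agar dilution per CLSI. Overnight broth cultures were diluted 100-fold, and one loopful (about 10^5 to 10^4 CFU) was spotted onto agar plates containing the CD. Growth was scored after 18–20 h at 37 °C. MIC values are in µM.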
In general terms: Agar dilution tests growth on a series of plates holding different concentrations.

Series [4] has as its system Escherichia coli. Put plainly: Antibacterial activity against drug-sensitive Escherichia coli K-12 W3110 after 20 hrs by liquid microdilution method. The series is classed as functional. The following applies: K-12 substr. W3110, 20 h. The procedure, abridged: (§3)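 Two-fold serial dilutions of compound in Mueller–Hinton broth, inoculated with 1 × 10^4 cells and cultured at 37 °C for 20 h in microtiter wells.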
In general terms: In broth dilution the organism is exposed to a series of concentrations in liquid medium.

Series [5] has as its system Bacillus subtilis. Put plainly: Antibacterial activity against drug-sensitive Bacillus subtilis 168 after 20 hrs by liquid microdilution method. The series is classed as functional. To be noted: subsp. subtilis str. 168, 20 h. The procedure, abridged:
as §3

Series [6] can be described thus: Lipophilicity, log P of the compound. The series is classed as physicochemical. To be noted: octanol/water.
In series [7] the test system is Pseudomonas aeruginosa. Nature of the series: Antibacterial activity against drug-sensitive Pseudomonas aeruginosa PAO1 after 20 hrs by liquid microdilution method. To be noted: PAO1, 20 h. The series is classed as functional. A digest of the protocol: as §3
For series [8], the system named is Staphylococcus aureus. Nature of the series: Antibacterial activity against methicillin-resistant Staphylococcus aureus MS29202 after 18 to 20 hrs by agar dilution method. The series is classed as functional. The procedure, abridged: as §2
Series [9] can be described thus: Hemolytic activity in rabbit RBC at 20 uM after 20 mins relative to control. The series is classed as ADME, cell-based, Oryctolagus cuniculus, Erythrocyte. To be noted: rabbit red blood cells (erythrocytes), read-out: Activity. A digest of the protocol: as §1
The nature of series [10]: Hemolytic activity in rabbit RBC at 10 uM after 20 mins relative to control. The series is classed as ADME, cell-based, Oryctolagus cuniculus, Erythrocyte. The following applies: rabbit red blood cells (erythrocytes), read-out: Activity. A digest of the protocol:
as §1

For series [11], the system named is Staphylococcus aureus. Put plainly: Antibacterial activity against Staphylococcus aureus FDA 209P assessed as decrease in cell viability after 30 mins by colony counting method. The series is classed as functional. The following applies: 0.5 h. The procedure, abridged: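 S. aureus washed twice and suspended at 2 × 10^9 cells per cm3 in 100 mM choline chloride/50 mM Mops-Tris, pH 7.2. Exposed to CD at 37 °C for 30 min. An aliquot was diluted in physiological saline, plated on polypeptone/yeast extract/NaCl agar and incubated overnight at 37 °C. Viability was taken from colony counts; LC50 is the concentration giving 50% viability.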

Series [12] deals with Staphylococcus aureus. Nature of the series: Antibacterial activity against methicillin-sensitive Staphylococcus aureus FDA 209P after 20 hrs by liquid microdilution method. The series is classed as functional. The procedure, abridged: as §3
Series [13] relates to Enterococcus faecalis. Put plainly: Antibacterial activity against vancomycin-resistant Enterococcus faecalis MS29016 after 18 to 20 hrs by agar dilution method. The series is classed as functional. A digest of the protocol: as §2
In series [14] the test system is Streptococcus agalactiae. Put plainly: Antibacterial activity against drug-resistant Streptococcus agalactiae B1 after 18 to 20 hrs by agar dilution method. The series is classed as functional. A digest of the protocol:
as §2

The test system of series [15] is Enterococcus faecalis. Put plainly: Antibacterial activity against drug-resistant Enterococcus faecalis MS29030 after 18 to 20 hrs by agar dilution method. The series is classed as functional. The procedure, abridged:
as §2

The nature of series [16]: Hemolytic activity in rabbit RBC at 5 uM after 20 mins relative to control. The series is classed as ADME, cell-based, Oryctolagus cuniculus, Erythrocyte. To be noted: rabbit red blood cells (erythrocytes), read-out: Activity. A digest of the protocol: as §1
The subject of series [17] is Salmonella typhimurium. Put plainly: Antibacterial activity against drug-sensitive Salmonella typhimurium LT2 after 20 hrs by liquid microdilution method. The series is classed as functional, Salmonella enterica subsp. enterica serovar Typhimurium. To be noted: Salmonella enterica, LT2, 20 h. The procedure, abridged:
as §3

Series [18] in a line: Hemolytic activity in rabbit RBC at 1 uM after 20 mins relative to control. The series is classed as ADME, cell-based, Oryctolagus cuniculus, Erythrocyte. The following applies: rabbit red blood cells (erythrocytes), read-out: Activity. The procedure, abridged: as §1
The test system of series [19] is Staphylococcus aureus. Put plainly: Induction of membrane disruption in methicillin-sensitive Staphylococcus aureus FDA 209P assessed as increase in K+ efflux after 30 mins. The series is classed as functional. The following applies: 0.5 h, read-out: ED50 (the source's name). A digest of the protocol: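 S. aureus washed twice and suspended at 2 × 10^9 cells per cm3 in 100 mM choline chloride/50 mM Mops-Tris, pH 7.2, then exposed to compound at 37 °C for 30 min. Released K+ was measured in the centrifuged supernatant with a K+-selective electrode. Melittin (10 µM) defined 100% efflux, and ED50 is the concentration giving 50% efflux.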

These results are taken from ChEMBL document CHEMBL4257484, “Membrane-active antimicrobial poly(amino-modified alkyl) β-cyclodextrins synthesized via click reactions” (Medchemcomm, 2018).

Converted amounts (≈) assume the structure as drawn.

Usually MIC stands for the least concentration at which growth counts as inhibited. For orientation: logP means a log measure of how a compound divides between an organic and an aqueous phase. A low value points to a more hydrophilic compound. One may read the LC50 as the concentration lethal to half of the exposed cells or organisms.

Regarding `CCCCCCNCc1cn(C[C@H]2O[C@@H]3O[C@H]4[C@H](O)[C@@H](O)[C@@H](O[C@H]5[C@H](O)[C@@H](O)[C@@H](O[C@H]6[C@H](O)[C@@H](O)[C@@H](O[C@H]7[C@H](O)[C@@H](O)[C@@H](O[C@H]8[C@H](O)[C@@H](O)[C@@H](O[C@H]9[C@H](O)[C@@H](O)[C@@H](O[C@H]2[C@H](O)[C@H]3O)O[C@@H]9Cn2cc(CNCCCCCC)nn2)O[C@@H]8Cn2cc(CNCCCCCC)nn2)O[C@@H]7Cn2cc(CNCCCCCC)nn2)O[C@@H]6Cn2cc(CNCCCCCC)nn2)O[C@@H]5Cn2cc(CNCCCCCC)nn2)O[C@@H]4Cn2cc(CNCCCCCC)nn2)nn1`, the hemolysis at 20 min, 50 µM in series [1] amounted to 110%. In series [2], the hemolysis at 20 min, 2 µM is 4%. Also, the minimum inhibitory concentration (MIC) in series [3] was 10 µM (≈ 22.8 µg/mL); in series [4], 5 µM (≈ 11.4 µg/mL); in series [5] it was 3 µM (≈ 6.85 µg/mL); in series [7], 10 µM (≈ 22.8 µg/mL); in series [8] it was 21 µM (≈ 48 µg/mL); in series [12] it was 3 to 10 µM (≈ 6.85 to 22.8 µg/mL). Besides, the MIC is 42 µM (≈ 96 µg/mL) in series [13], 10 µM (≈ 22.8 µg/mL) in [14], greater than 42 µM in series [15] and 10 µM (≈ 22.8 µg/mL) in series [17]. Besides, the lipophilicity (logP) in series [6] is -0.06. In addition, the hemolysis at 20 min, 20 µM in series [9] was 64%. Besides, the hemolysis at 20 min, 10 µM in series [10] was 25%. Besides, in [11], the 50% lethal concentration (LC50) was 15 µM. The hemolysis at 20 min, 5 µM in series [16] is 7%. For the same compound, the hemolysis at 20 min, 1 µM in series [18] is 0%. Moreover, the EC50 in series [19] is 15 µM.
Consider `CCCCCNCc1cn(C[C@H]2O[C@@H]3O[C@H]4[C@H](O)[C@@H](O)[C@@H](O[C@H]5[C@H](O)[C@@H](O)[C@@H](O[C@H]6[C@H](O)[C@@H](O)[C@@H](O[C@H]7[C@H](O)[C@@H](O)[C@@H](O[C@H]8[C@H](O)[C@@H](O)[C@@H](O[C@H]9[C@H](O)[C@@H](O)[C@@H](O[C@H]2[C@H](O)[C@H]3O)O[C@@H]9Cn2cc(CNCCCCC)nn2)O[C@@H]8Cn2cc(CNCCCCC)nn2)O[C@@H]7Cn2cc(CNCCCCC)nn2)O[C@@H]6Cn2cc(CNCCCCC)nn2)O[C@@H]5Cn2cc(CNCCCCC)nn2)O[C@@H]4Cn2cc(CNCCCCC)nn2)nn1`, for which the hemolysis at 20 min, 50 µM in series [1] amounted to 1%. In addition, the hemolysis at 20 min, 2 µM in series [2] amounted to 0%. Further, the MIC in series [3] was 21 µM (≈ 45.9 µg/mL); in series [4], 43 µM (≈ 94 µg/mL); in series [5], 1 µM (≈ 2.19 µg/mL); in series [7] it was greater than 43 µM; in series [8] it was 21 µM (≈ 45.9 µg/mL); in series [12], 3 to 5 µM (≈ 6.56 to 10.9 µg/mL). Moreover, the minimal inhibitory concentration (MIC) in series [13] is greater than 43 µM; in series [14], 3 µM (≈ 6.56 µg/mL); in series [15] it was greater than 43 µM; in [17], greater than 43 µM. The compound further came in with a log partition coefficient (logP) in series [6] of -0.48. In series [9], the hemolysis at 20 min, 20 µM turned out to be 0%. Further, the hemolysis at 20 min, 10 µM in series [10] is 0%. For the same compound, the LC50 in series [11] came to 20 µM. For the same compound, the hemolysis at 20 min, 5 µM in series [16] amounted to 1%. Besides, the hemolysis at 20 min, 1 µM in series [18] worked out at 0%. Besides, the EC50 in series [19] was found to be 20 µM.
